Here are results for 32 compounds from ChEMBL document CHEMBL5143527, “Discovery and optimization of cyclohexane-1,4-diamines as allosteric MALT1 inhibitors” (Eur J Med Chem, 2022).

≈ marks a conversion by molar mass, not a printed value.

Series [1] is described as follows: Lipophilicity, log D of compound at 7.4 by LC-MS analysis. To be noted: pH 7.4. In kind it is physicochemical. A digest of the protocol:
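ChromlogD at pH 7.4: retention time on an LCMS system with an aqueous mobile phase, converted to lipophilicity with a calibration curve.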

Series [2] is described as follows: Metabolic stability in human liver microsomes assessed as intrinsic clearance by LC-MS/MS analysis. In kind it is ADME, Microsome. To be noted: read-out: CLH. A digest of the protocol:
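Human liver microsomes, compound incubated; intrinsic clearance from disappearance of the parent compound over time.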
(In general: Liver microsomes are vesicles of endoplasmic reticulum, rich in cytochrome P450 enzymes.)

In series [3] the target is T1, Mucosa-associated lymphoid tissue lymphoma translocation protein 1 (Homo sapiens, UniProt Q9UDY8).
T1 sequence (Q9UDY8 whole entry): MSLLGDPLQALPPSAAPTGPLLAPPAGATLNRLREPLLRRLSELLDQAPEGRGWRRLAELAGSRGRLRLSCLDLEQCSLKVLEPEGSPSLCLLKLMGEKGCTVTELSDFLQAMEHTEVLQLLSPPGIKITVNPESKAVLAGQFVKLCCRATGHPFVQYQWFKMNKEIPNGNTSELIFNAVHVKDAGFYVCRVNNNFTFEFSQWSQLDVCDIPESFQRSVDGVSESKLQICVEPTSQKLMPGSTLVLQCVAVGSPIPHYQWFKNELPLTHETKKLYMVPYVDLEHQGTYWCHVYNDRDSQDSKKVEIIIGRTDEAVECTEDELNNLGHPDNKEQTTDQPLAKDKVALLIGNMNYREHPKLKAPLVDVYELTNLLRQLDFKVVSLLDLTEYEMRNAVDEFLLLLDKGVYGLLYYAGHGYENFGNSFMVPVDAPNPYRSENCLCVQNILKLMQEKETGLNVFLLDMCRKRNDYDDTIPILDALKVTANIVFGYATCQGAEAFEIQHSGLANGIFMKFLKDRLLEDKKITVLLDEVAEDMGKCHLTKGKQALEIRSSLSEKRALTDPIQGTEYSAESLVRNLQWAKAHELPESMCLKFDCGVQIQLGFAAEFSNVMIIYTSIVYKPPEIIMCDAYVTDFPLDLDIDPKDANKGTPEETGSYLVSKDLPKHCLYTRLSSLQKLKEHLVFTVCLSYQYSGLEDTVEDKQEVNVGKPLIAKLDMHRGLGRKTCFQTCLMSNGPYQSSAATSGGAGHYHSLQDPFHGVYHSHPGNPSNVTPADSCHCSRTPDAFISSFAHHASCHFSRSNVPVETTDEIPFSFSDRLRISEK
The experiment in a line: Inhibition of human MALT1 assessed as cleavage of substrate using fluorescent labeled Ac-LRSR-Rh110 peptide as substrate incubated for 30 mins followed by substrate addition and measured after 3 to 4 hrs by FRET assay. In outline:
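Fluorogenic MALT1 cleavage assay with the tetrapeptide LRSR carrying rhodamine 110 and a non-fluorescent quencher; signal read as FRET. Horseradish peroxidase and resazurin redox counter-assays used to exclude artefacts. Values are the mean of at least three independent measurements, with standard deviation.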

For series [4], the target named is T1, Mucosa-associated lymphoid tissue lymphoma translocation protein 1. The experiment in a line: Inhibition of human MALT1 in human MCF7 cells assessed as MALT1 mediated cleavage of human A20 in cytosol by fluorescence microscopy. In kind it is subcellular. In outline: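 Cellular MALT1 activity in MCF7 cells, read as inhibition of MALT1-mediated cleavage of human A20.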

The nature of series [5]: Metabolic stability in rat hepatocyte assessed as intrinsic clearance by LC-MS/MS analysis. The class given is ADME, cell-based. To be noted: hepatocytes. In outline: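 Rat hepatocytes, compound incubated; intrinsic clearance (per 10⁶ cells) from disappearance of the parent compound over time.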
Series [6] can be described thus: Solubility of compound in PBS at pH 7.4 incubated for 20 to 24 hrs under shaking condition by LC-MS analysis. The class given is physicochemical. To be noted: time 20-24 hrs. In outline:
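Dried-DMSO solubility: 10 mM DMSO stock dried down, residue resolubilized in 0.1 M phosphate buffer, pH 7.4.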

The term logD denotes the decadic logarithm of the distribution of all forms, ionised or not, between an organic phase and buffer at a given pH. A lower logD goes with lower lipophilicity. The IC50 is the point on the concentration scale where inhibition reaches its midpoint. `Clc1nnc2ccc(N[C@H]3CC[C@@H](Nc4ccncn4)CC3)nn12`: the pH-dependent lipophilicity (logD) in series [1] was found to be 0.7. For the same compound, the microsomal CLint in series [2] came to 25 µL/min/mg. Moreover, the IC50 in series [3] was 31 µM.
Compound `CN(c1ccnc(C(F)(F)F)n1)[C@H]1CC[C@@H](Nc2ccc3nnc(Cl)n3n2)CC1` came in with a logD in series [1] of 3.6. The microsomal CLint in series [2] stood at 18 µL/min/mg. For the same compound, the IC50 in series [3] was 1.1 µM.
For `FC(F)(F)c1nccc(N[C@H]2C[C@@H](Nc3ccc4nnc(Cl)n4n3)C2)n1` the same measures were 2.2, 6.9 µL/min/mg and over 50 µM.
Consider `FC(F)(F)c1nccc(NCC2CCN(c3ccc4nnc(Cl)n4n3)CC2)n1`, for which, in series [1], the logD came out at 2.7. Further, the microsomal CLint in series [2] worked out at 31 µL/min/mg. In addition, the IC50 in series [3] was determined as 23 µM.
With `FC(F)(F)c1nccc(O[C@H]2CC[C@@H](Nc3ccc4nnc(Cl)n4n3)CC2)n1`, in series [1], the logD is 3.7. Moreover, in series [2], the microsomal CLint is under 3 µL/min/mg. In addition, the IC50 in series [3] came out at 1.2 µM.
Take `FC(F)(F)c1nccc(NC[C@H]2C[C@@H](Nc3ccc4nnc(Cl)n4n3)C2)n1`: in series [1], the logD came to 2.5. In series [2], the microsomal CLint stood at 23 µL/min/mg. Also, in series [3], the IC50 was 18 µM.
Take `FC(F)(F)c1cccc(N[C@H]2CC[C@@H](Nc3ccc4nnc(Cl)n4n3)CC2)c1`: in series [1], the logD was 5.2. Also, the microsomal CLint in series [2] was found to be 9.2 µL/min/mg. Moreover, the IC50 in series [3] was found to be 1.4 µM.
For `FC(F)(F)c1nccc(N[C@H]2CC[C@@H](Nc3ccc4cnccc4n3)CC2)n1`, in that order: 2.8, 26 µL/min/mg and 7.5 µM.
Consider `FC(F)(F)c1nccc(N[C@H]2CC[C@@H](Nc3ccc4nnc(C(F)(F)F)n4n3)CC2)n1`, for which the logD in series [1] is 3.8. In series [2], the microsomal CLint was under 3 µL/min/mg. For the same compound, the concentration for half-maximal inhibition (IC50) in series [3] was determined as 1.8 µM.
Take `FC(F)(F)c1nccc(N2CCN(c3ccc4nnc(Cl)n4n3)CC2)n1`: the logD in series [1] came out at 2.4. Further, the microsomal CLint in series [2] is under 3 µL/min/mg. Besides, the IC50 in series [3] is over 50 µM.
Regarding `FC(F)(F)c1nccc(N2CCC(Nc3ccc4nnc(Cl)n4n3)CC2)n1`, the logD in series [1] was found to be 2.9. In addition, in series [2], the microsomal CLint was 50 µL/min/mg. The IC50 in series [3] was over 50 µM.
In the case of `FC(F)(F)c1nccc(N[C@H]2CC[C@@H](Nc3ccc4nncn4n3)CC2)n1`, the logD in series [1] came out at 1.7. The microsomal CLint in series [2] was under 3 µL/min/mg. For the same compound, in series [3], the IC50 was 35 µM.
On to `COc1ncc(N[C@H]2CC[C@@H](Nc3ccc4nnc(Cl)n4n3)CC2)cc1Cl`, for which, in series [1], the logD came out at 3.8. The microsomal CLint in series [2] was under 3 µL/min/mg. Moreover, in series [3], the IC50 is 0.6 µM.
The compound `FC(F)(F)c1nccc(N[C@H]2CC[C@@H](Nc3ccc4nnc(Br)n4n3)CC2)n1` registered a logD in series [1] of 2.9. Further, the results for the IC50 in series [4] and in series [3] were 6.1 µM and 1.1 µM, respectively. In addition, the microsomal CLint in series [2] was under 3 µL/min/mg.
As to `FC(F)(F)c1nccc(N[C@H]2CC[C@@H](Nc3ccc4ncc(Cl)n4n3)CC2)n1`, the logD in series [1] was found to be 4.3. The microsomal CLint in series [2] was 9.9 µL/min/mg. Besides, the IC50 in series [3] was found to be 0.4 µM.
For `FC(F)(F)c1nccc(N[C@H]2CC[C@@H](Nc3cnc4ccccc4c3)CC2)n1` the same measures were 4.6, 5.2 µL/min/mg and 7.2 µM.
The compound `FC(F)(F)c1cc(N[C@H]2CC[C@@H](Nc3ccc4nnc(Cl)n4n3)CC2)ccn1` showed a logD in series [1] of 2.9. Also, the microsomal CLint in series [2] came out at 11 µL/min/mg. Further, in series [3], the IC50 came out at 1.5 µM.
`FC(F)(F)c1nccc(NC2CCN(c3ccc4nnc(Cl)n4n3)CC2)n1` displayed a logD in series [1] of 2.6. Also, the microsomal CLint in series [2] came out at 50 µL/min/mg. In series [3], the IC50 was found to be 6.1 µM.
The compound `Cc1nnc2ccc(N[C@H]3CC[C@@H](Nc4ccnc(C(F)(F)F)n4)CC3)nn12` had a logD in series [1] of 2.3. Besides, the microsomal CLint in series [2] is under 3 µL/min/mg. Moreover, in series [3], the IC50 was found to be 4.7 µM.
Take `FC(F)(F)c1nccc(N[C@@H]2CC[C@H](Nc3ccc4nnc(Cl)n4n3)C2)n1` (racemic): in series [1], the logD amounted to 3.4. Moreover, the microsomal CLint in series [2] was 17 µL/min/mg. For the same compound, the IC50 in series [3] came out at 1.1 µM.
On to `FC(F)(F)c1nccc(N[C@H]2CC[C@@H](Nc3ccncn3)CC2)n1`, for which the pH-dependent lipophilicity (logD) in series [1] was determined as 1.9. In series [2], the microsomal CLint was 18 µL/min/mg. The IC50 in series [3] is over 50 µM.
`FC(F)(F)c1nccc(N[C@]23CC[C@](Nc4ccc5nnc(Cl)n5n4)(CC2)CC3)n1` registered a logD in series [1] of 3. Further, the microsomal CLint in series [2] was determined as 11 µL/min/mg. Besides, in series [3], the IC50 turned out to be 4.2 µM.
In turn, `CSc1nnc2ccc(N[C@H]3CC[C@@H](Nc4ccnc(C(F)(F)F)n4)CC3)nn12` registered a logD in series [1] of 2.8. Moreover, the IC50 in series [4] was determined as 5.9 µM; in series [3], 0.8 µM. Further, the microsomal CLint in series [2] turned out to be 29 µL/min/mg.
A word on the solubility: it is how much of the substance goes into solution per volume. A low value points to a poorly soluble substance. In series [1], `FC(F)(F)c1nccc(N[C@H]2CC[C@@H](Nc3ccnc(C(F)(F)F)n3)CC2)n1` yielded a logD of 4.3. In addition, in series [2], the microsomal CLint is under 3 µL/min/mg. Further, the IC50 in series [3] was 2.2 µM. The CLH in series [5] is < 1 10^-6uL/min. The amount in solution in series [6] (solubility) came to 37 µM (≈ 15 µg/mL).
Compound `CN(c1ccc2nnc(Cl)n2n1)[C@H]1CC[C@@H](Nc2ccnc(C(F)(F)F)n2)CC1` returned a log distribution coefficient (logD) in series [1] of 3.5. The microsomal CLint in series [2] was found to be 12 µL/min/mg. The half-maximal inhibitory concentration (IC50) in series [3] amounted to 0.5 µM.
In series [1], `FC(F)(F)c1nccc(N[C@H]2CC[C@@H](Nc3ncnc4sccc34)CC2)n1` registered a logD of 2.9. Also, the microsomal CLint in series [2] turned out to be 22 µL/min/mg. Further, the IC50 in series [3] came out at 5 µM.
Turning to `FC(F)(F)c1cccc(N[C@H]2CC[C@@H](Nc3ccnc(C(F)(F)F)n3)CC2)c1`, in series [1], the logD is over 5.3. For the same compound, the microsomal CLint in series [2] worked out at 7.5 µL/min/mg. The 50% inhibitory concentration (IC50) in series [3] was determined as 1.8 µM.
In the case of `FC(F)(F)c1nccc(N2CCC(CNc3ccc4nnc(Cl)n4n3)CC2)n1`, in series [1], the logD came out at 2.8. For the same compound, the microsomal CLint in series [2] amounted to 37 µL/min/mg. Moreover, the IC50 in series [3] is 6.1 µM.
Consider `FC(F)(F)c1nccc(N[C@H]2CC[C@@H](Nc3ccc4nnc(C5CC5)n4n3)CC2)n1`, for which the logD in series [1] was 4.5. The microsomal CLint in series [2] is under 3 µL/min/mg. In addition, in series [3], the IC50 was determined as 4.5 µM.
Consider `Nc1nnc2ccc(N[C@H]3CC[C@@H](Nc4ccnc(C(F)(F)F)n4)CC3)nn12`, for which, in series [1], the logD is 1.4. Also, in series [2], the microsomal CLint was under 3 µL/min/mg. Moreover, the IC50 in series [3] amounted to 26 µM.
`FC(F)(F)c1nccc(N[C@H]2CC[C@@H](Oc3ccc4nnc(Cl)n4n3)CC2)n1`: in series [1], the logD was 3.5. Further, the microsomal CLint in series [2] was under 3 µL/min/mg. Besides, the 50% inhibitory concentration (IC50) in series [3] was found to be 7.2 µM.
Consider `FC(F)(F)c1nccc(N[C@H]2C[C@@H](CNc3ccc4nnc(Cl)n4n3)C2)n1`, for which the logD in series [1] was found to be 2.5. For the same compound, the microsomal CLint in series [2] amounted to 36 µL/min/mg. Also, the IC50 in series [3] worked out at 17 µM.
